IC50, Activity and Ki data for 15 compounds are collected here from ChEMBL document CHEMBL3351583, “Two-pronged attack: dual inhibition of Plasmodium falciparum M1 and M17 metalloaminopeptidases by a novel series of hydroxamic acid-based inhibitors” (J Med Chem, 2014).

Some results are limits rather than exact numbers.

One series has as its system Plasmodium falciparum. Kind of series: Antimalarial activity against Plasmodium falciparum 3D7 assessed as parasite growth inhibition after 72 hrs by DAPI staining based confocal microscopy. Type of series: functional, organism-based. The following applies: 3D7, 72 h. A digest of the protocol: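 Sorbitol-synchronised 3D7 rings (2% parasitaemia, 0.3% haematocrit) in RPMI/Hepes/hypoxanthine/AlbuMAX II exposed to three-step log dilutions from 40 μM top, final 0.4% DMSO, 72 h at 37 °C, 5% CO₂. Saponin/Triton X/EDTA buffer with DAPI added, overnight RT, confocal imaging counts parasites; % growth versus 2 μM artemisinin and 0.4% DMSO controls; IC50 by variable-slope nonlinear regression.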

A further series has as its system HEK293. As to the kind of experiment: Cytotoxicity against HEK293 cells assessed as growth inhibition up to 40 uM after 72 hrs by resazurin based assay. The series is classed as cell-based. Particulars: human, hek293, 72 h. A digest of the protocol:
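HEK293 in DMEM plus 10% FCS, seeded 2000 cells/well, adhered overnight, then dosed to top final 40 μM, 0.4% DMSO, 72 h at 37 °C, 5% CO₂. Medium replaced with 44 μM resazurin in serum-free DMEM, 4-6 h more, fluorescence 530/595 nm; % growth against 40 μM puromycin and 0.4% DMSO controls; IC50 by variable-slope nonlinear regression.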

For another series, the target named is T1, Leucine aminopeptidase (Plasmodium falciparum 3D7, UniProt Q8IL11).
T1 sequence (Q8IL11 whole entry): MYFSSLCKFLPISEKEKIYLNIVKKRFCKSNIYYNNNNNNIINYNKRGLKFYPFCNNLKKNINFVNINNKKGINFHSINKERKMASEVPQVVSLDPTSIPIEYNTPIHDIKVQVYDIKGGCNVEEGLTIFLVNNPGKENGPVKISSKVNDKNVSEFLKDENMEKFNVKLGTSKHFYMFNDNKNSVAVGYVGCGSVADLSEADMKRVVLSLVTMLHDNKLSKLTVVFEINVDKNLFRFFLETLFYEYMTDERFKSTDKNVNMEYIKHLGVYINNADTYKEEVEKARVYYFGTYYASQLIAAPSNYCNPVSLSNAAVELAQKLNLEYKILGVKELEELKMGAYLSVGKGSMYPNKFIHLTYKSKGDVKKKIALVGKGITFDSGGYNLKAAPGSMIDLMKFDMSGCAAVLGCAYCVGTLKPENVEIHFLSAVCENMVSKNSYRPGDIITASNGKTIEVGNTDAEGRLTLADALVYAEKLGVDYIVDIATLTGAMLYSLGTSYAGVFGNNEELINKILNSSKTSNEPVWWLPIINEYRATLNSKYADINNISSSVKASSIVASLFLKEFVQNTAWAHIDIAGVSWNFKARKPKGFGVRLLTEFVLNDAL
As to the kind of experiment: Inhibition of Plasmodium falciparum M17 incubated for 10 mins before H-Leu-NHMec substrate addition by fluorescence assay. A digest of the protocol:
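Recombinant PfA-M17 purified from E. coli by Ni-NTA and gel filtration; 10 min inhibitor preincubation (0-500 μM) in 50 mM Tris pH 8.0, 2 mM CoCl₂, 37 °C, before H-Leu-NHMec at sub-Km level. Fluorescence (355/460 nm) followed to final steady-state velocity; Ki obtained by Dixon plot.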

The target of another series is T2, Aminopeptidase N (Plasmodium falciparum FcB1/Columbia, UniProt O96935).
T2 sequence (O96935 whole entry): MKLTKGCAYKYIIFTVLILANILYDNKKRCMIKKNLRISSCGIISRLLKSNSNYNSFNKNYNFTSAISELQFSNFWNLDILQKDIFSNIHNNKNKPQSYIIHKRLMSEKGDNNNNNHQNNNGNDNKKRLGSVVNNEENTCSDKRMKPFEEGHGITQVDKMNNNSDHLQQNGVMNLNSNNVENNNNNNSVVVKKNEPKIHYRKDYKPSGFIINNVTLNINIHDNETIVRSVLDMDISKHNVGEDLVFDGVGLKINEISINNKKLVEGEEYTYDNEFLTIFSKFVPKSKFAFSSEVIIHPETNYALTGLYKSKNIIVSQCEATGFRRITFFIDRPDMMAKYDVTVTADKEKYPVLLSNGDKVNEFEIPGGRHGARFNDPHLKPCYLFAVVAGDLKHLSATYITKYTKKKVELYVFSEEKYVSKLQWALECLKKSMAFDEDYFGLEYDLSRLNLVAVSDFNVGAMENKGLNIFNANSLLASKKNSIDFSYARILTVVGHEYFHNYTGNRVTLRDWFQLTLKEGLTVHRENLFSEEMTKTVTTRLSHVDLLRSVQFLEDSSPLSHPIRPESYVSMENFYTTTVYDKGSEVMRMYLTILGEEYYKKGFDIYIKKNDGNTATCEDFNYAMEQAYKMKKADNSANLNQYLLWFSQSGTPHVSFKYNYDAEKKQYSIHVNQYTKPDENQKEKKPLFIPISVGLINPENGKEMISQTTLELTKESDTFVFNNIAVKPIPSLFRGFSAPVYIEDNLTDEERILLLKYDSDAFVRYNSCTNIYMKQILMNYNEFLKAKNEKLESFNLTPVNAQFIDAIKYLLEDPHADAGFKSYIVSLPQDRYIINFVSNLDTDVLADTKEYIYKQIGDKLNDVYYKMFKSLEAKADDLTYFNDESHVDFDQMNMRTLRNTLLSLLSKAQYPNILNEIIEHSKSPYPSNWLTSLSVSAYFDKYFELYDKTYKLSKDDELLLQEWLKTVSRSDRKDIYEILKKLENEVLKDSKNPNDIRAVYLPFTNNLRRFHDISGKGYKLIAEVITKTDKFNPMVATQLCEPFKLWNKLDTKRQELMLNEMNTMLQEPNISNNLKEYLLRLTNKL
As to the kind of experiment: Inhibition of Plasmodium falciparum M1 incubated for 10 mins before H-Leu-NHMec substrate addition by fluorescence assay. A digest of the protocol:
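Recombinant PfA-M1 (E. coli, Ni-NTA then size exclusion) preincubated with inhibitor (0-500 μM) 10 min in 100 mM Tris pH 8.0 at 37 °C, then H-Leu-NHMec added below Km. NHMec release read at ex 355/em 460 nm to steady-state velocity; Ki from Dixon plots of 1/V against inhibitor concentration.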

Usually IC50 stands for the concentration that gives 50% inhibition. One may read the Ki as a dissociation constant, usually derived from enzyme kinetics or from competition with a known ligand. Read a low Ki as tighter binding.

For the compound `Nc1cccc(C(=O)NC(C(=O)NO)c2ccc(-n3cccn3)cc2)c1` (stereo unspecified), in the series with Plasmodium falciparum, the half-inhibitory concentration (IC50) is 233 nM. The Activity entry with HEK293 is reported as “Non-toxic”. Besides, the Ki stood at 14 nM at Leucine aminopeptidase and 5500 nM at Aminopeptidase N.
For the compound `CC(C)(C)OC(=O)NC(C(=O)O)c1ccc(-n2cccn2)cc1` (stereo unspecified), the Activity result in the series with HEK293 was “Non-toxic”. For the same compound, the values for the inhibition constant Ki at Leucine aminopeptidase and on Aminopeptidase N were 464000 nM and over 500000 nM, respectively.
The like results for `O=C(NC(C(=O)NO)c1ccc(-n2cccn2)cc1)c1ccccc1` (stereo unspecified) were, in that order, “Non-toxic”, 154 nM and 23000 nM.
As to `CC(C)(C)OC(=O)NC(C(=O)NO)c1ccc(-n2cccn2)cc1` (stereo unspecified), the concentration for half-maximal inhibition (IC50) with Plasmodium falciparum was 783 nM. For the same compound, the Activity entry with HEK293 is on record as “Non-toxic”. In addition, the values for the Ki at Leucine aminopeptidase and at Aminopeptidase N were 30 nM and 800 nM, respectively.
The like results for `CC(C)(C)C(=O)NC(C(=O)NO)c1ccc(-n2cccn2)cc1` (stereo unspecified) were, in that order, 227 nM, “Non-toxic”, 28 nM and 700 nM.
The like results for `CC(=O)NC(C(=O)NO)c1ccc(-n2cccn2)cc1` (stereo unspecified) were, in that order, 619 nM, “Non-toxic”, 19 nM and 113000 nM.
On to `CC(C)(C)NC(=O)NC(C(=O)NO)c1ccc(-n2cccn2)cc1` (stereo unspecified), for which, in the series with Plasmodium falciparum, the IC50 turned out to be 597 nM. Also, in the series with HEK293, the Activity result is recorded as “Non-toxic”. The inhibitory constant (Ki) on Leucine aminopeptidase amounted to 38 nM; at Aminopeptidase N it was 15300 nM.
The like results for `CC(C)C(=O)NC(C(=O)NO)c1ccc(-n2cccn2)cc1` (stereo unspecified) were, in that order, 532 nM, “Non-toxic”, 53 nM and 12300 nM.
On to `Cl.NC(C(=O)NO)c1ccc(-n2cccn2)cc1` (stereo unspecified), for which the Activity result in the series with HEK293 is given as “Non-toxic”. Moreover, the Ki on Leucine aminopeptidase amounted to 86000 nM; at Aminopeptidase N, 74500 nM.
As for `Nc1ccc(C(=O)NC(C(=O)NO)c2ccc(-n3cccn3)cc2)cc1` (stereo unspecified), in the series on Plasmodium falciparum, the IC50 was found to be 228 nM. Moreover, the Activity result in the series on HEK293 is on record as “Non-toxic”. Moreover, the inhibition constant Ki was determined as 11 nM at Leucine aminopeptidase and 7400 nM on Aminopeptidase N.
The like results for `O=C(NC(C(=O)NO)c1ccc(-n2cccn2)cc1)c1ccc(F)cc1` (stereo unspecified) were, in that order, 703 nM, “Non-toxic”, 12 nM and 11200 nM.
The like results for `O=C(NC(C(=O)NO)c1ccc(-n2cccn2)cc1)c1ccccc1F` (stereo unspecified) were, in that order, 351 nM, “Non-toxic”, 8 nM and 1900 nM.
The like results for `O=C(NC(C(=O)NO)c1ccc(-n2cccn2)cc1)c1cccc(F)c1` (stereo unspecified) were, in that order, 429 nM, “Non-toxic”, 35 nM and 4000 nM.
Regarding `CCC(=O)NC(C(=O)NO)c1ccc(-n2cccn2)cc1` (stereo unspecified), the IC50 with Plasmodium falciparum is 455 nM. The Activity entry in the series on HEK293 is on record as “Non-toxic”. Moreover, the results for the Ki at Leucine aminopeptidase and at Aminopeptidase N were 16 nM and 41300 nM, respectively.
`Cl.NC(C(=O)O)c1ccc(-n2cccn2)cc1` (stereo unspecified): in the series with HEK293, the Activity result was “Non-toxic”. The Ki at Leucine aminopeptidase and on Aminopeptidase N was over 500000 nM in each case.
